Test results published in ChEMBL document CHEMBL4002619, “Targeting Type 2 Diabetes with C-Glucosyl Dihydrochalcones as Selective Sodium Glucose Co-Transporter 2 (SGLT2) Inhibitors: Synthesis and Biological Evaluation” (J Med Chem, 2017).
Activity calls are given as the source filed them. No cut-off for these calls is given here.

Legend:
Assay type in all cases: cell-based
[1] = target: T1, Sodium/glucose cotransporter 2 (Homo sapiens) (UniProt P31639); assay: Inhibition of human SGLT2 expressed in HEK293 cells assessed as reduction in 2-deoxyglucose uptake at 100 uM pretreated for 10 mins followed by 2-deoxyglucose addition in presence of sodium buffer measured after 1 hr by resazurin dye based fluorescence assay
T1 sequence (whole entry): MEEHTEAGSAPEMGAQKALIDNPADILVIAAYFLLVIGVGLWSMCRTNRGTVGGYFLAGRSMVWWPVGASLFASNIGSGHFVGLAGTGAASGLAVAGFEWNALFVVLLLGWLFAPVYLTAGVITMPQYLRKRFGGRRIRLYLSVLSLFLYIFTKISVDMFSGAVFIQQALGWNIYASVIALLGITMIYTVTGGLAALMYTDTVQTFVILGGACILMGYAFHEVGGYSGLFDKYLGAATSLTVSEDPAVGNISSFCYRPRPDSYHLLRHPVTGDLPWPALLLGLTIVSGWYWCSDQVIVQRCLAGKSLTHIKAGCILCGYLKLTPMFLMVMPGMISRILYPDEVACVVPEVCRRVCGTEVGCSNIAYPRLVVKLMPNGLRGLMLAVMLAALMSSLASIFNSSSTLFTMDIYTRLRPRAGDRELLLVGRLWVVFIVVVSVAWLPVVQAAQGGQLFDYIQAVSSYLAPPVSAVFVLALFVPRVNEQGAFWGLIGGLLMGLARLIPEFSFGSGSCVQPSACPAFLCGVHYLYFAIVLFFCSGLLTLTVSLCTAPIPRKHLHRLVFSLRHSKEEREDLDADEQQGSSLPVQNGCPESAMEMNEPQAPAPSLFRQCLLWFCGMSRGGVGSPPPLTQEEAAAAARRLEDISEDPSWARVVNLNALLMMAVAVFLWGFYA
Outline: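 Stably transfected HEK293 expressing human SGLT2 (pCMV6-Neo, G418-selected), 2.0 × 10^4 cells/well, 24 h; 1 h preincubation in KRPH buffer at 37 °C; compound 100 µM; 2-deoxyglucose 1 mM, 1 h at 37 °C; NaOH lysis at 80-85 °C, neutralised; enzymatic cycling (G6PDH, NADP+, diaphorase, 10 µM resazurin, pH 8.2) 15-20 h; fluorescence ex 560/em 590 nm. Mean ± SD, three independent experiments.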

[2] = target: T2, Sodium/glucose cotransporter 1 (Homo sapiens, UniProt P13866); assay: Inhibition of human SGLT1 expressed in HEK293 cells assessed as reduction in 2-deoxyglucose uptake at 100 uM pretreated for 10 mins followed by 2-deoxyglucose addition in presence of sodium buffer measured after 1 hr by resazurin dye based fluorescence assay; conditions: hek293, 1 h
T2 sequence (P13866 whole entry): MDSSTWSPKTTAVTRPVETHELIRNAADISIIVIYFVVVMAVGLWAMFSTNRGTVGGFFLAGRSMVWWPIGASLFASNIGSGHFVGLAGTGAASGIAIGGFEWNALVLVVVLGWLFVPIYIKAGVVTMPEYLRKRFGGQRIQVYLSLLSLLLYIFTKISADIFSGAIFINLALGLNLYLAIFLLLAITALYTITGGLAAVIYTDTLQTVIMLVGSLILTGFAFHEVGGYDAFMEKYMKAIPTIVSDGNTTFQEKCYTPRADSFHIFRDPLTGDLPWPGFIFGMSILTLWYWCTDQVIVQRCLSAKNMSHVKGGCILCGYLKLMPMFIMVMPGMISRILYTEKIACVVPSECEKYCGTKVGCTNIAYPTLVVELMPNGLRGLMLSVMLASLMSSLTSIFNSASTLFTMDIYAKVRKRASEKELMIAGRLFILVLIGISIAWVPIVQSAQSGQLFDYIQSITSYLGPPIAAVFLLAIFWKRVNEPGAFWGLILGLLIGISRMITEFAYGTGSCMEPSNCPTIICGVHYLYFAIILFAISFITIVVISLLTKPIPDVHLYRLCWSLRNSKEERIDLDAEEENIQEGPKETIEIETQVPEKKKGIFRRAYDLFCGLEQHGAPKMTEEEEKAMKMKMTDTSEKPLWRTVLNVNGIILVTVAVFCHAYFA

[3] = target: T3, Sodium/glucose cotransporter 2 (Homo sapiens, UniProt P31639); assay: Inhibition of human SGLT2 expressed in HEK293 cells assessed as reduction in 2-deoxyglucose uptake pretreated for 10 mins followed by 2-deoxyglucose addition in presence of sodium buffer measured after 1 hr by resazurin dye based fluorescence assay
T3 sequence (P31639 whole entry): T1 sequence (whole entry)

HEK293 = assay: Cytotoxicity in HEK293 cells assessed as cell viability at 100 uM measured after 20 to 24 hrs by Cell-Titer Blue fluorescence assay; conditions: human, hek293, 100 µM
Outline: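 HEK293 cells (DMEM, 10% FBS, 37 °C, 5% CO2) seeded 2.0 × 10^4 cells/well 24 h before; compound at 100 µM in triplicate, 20-24 h at 37 °C; CellTiter-Blue 4 h at 37 °C; fluorescence ex 560/em 590 nm; viability as treated/untreated fluorescence ratio, %. DMSO-treated wells run alongside. Mean ± SD of three independent experiments.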

[4] = Inhibition of GLUT in HEK293 cells assessed as reduction in 2-deoxyglucose uptake at 100 uM pretreated for 10 mins followed by 2-deoxyglucose addition in presence of choline buffer measured after 1 hr by resazurin dye based fluorescence assay; conditions: human
Outline: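 SGLT1 and SGLT2 stable HEK293 lines (G418-selected) assayed in sodium-free buffer, NaCl replaced by choline chloride; compounds at 100 µM; phlorizin and cytochalasin B as controls. 2-deoxyglucose 1 mM, 1 h at 37 °C; lysis in 0.1 M NaOH, 80-85 °C 40 min, neutralised; G6PDH/NADP+/diaphorase/resazurin cycling 15-20 h at 37 °C; resorufin fluorescence ex 560/em 590 nm.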

[5] = Inhibition of GLUT in HEK293 cells assessed as reduction in 2-deoxyglucose uptake pretreated for 10 mins followed by 2-deoxyglucose addition in presence of sodium buffer measured after 1 hr by resazurin dye based fluorescence assay; conditions: human
[6] = Inhibition of GLUT in HEK293 cells assessed as reduction in 2-deoxyglucose uptake pretreated for 10 mins followed by 2-deoxyglucose addition in presence of choline buffer measured after 1 hr by resazurin dye based fluorescence assay; conditions: human

| SMILES | inhibition [1] | inhibition (INH) [2] | IC50 [3] | Activity (HEK293) | inhibition (INH) [4] | inhibition (INH) [5] | inhibition (INH) [6] |
| --- | --- | --- | --- | --- | --- | --- | --- |
| O=C(CCc1ccc(O)cc1)c1c(O)cc(O)c([C@@H]2O[C@H](CO)[C@@H](O)[C@H](O)[C@H]2O)c1O | Active | Active | 0.0119 µM | Non-Toxic | Not Active |  |  |
| COc1ccc(CCC(=O)c2c(O)cc(O)c([C@@H]3O[C@H](CO)[C@@H](O)[C@H](O)[C@H]3O)c2O)cc1 | Active | Active | 0.0213 µM | Non-Toxic | Not Active |  |  |
| CCOc1ccc(CCC(=O)c2c(O)cc(O)c([C@@H]3O[C@H](CO)[C@@H](O)[C@H](O)[C@H]3O)c2O)cc1 | Active | Active | 0.0217 µM | Non-Toxic | Not Active |  |  |
| Cc1ccc(CCC(=O)c2c(O)cc(O)cc2O)cc1 | Active | Active | 18 µM | Non-Toxic | Active |  |  |
| CCOc1ccc(/C=C/C(=O)c2c(O)cc(O)cc2O)cc1 | Active | Active | 26 µM | Non-Toxic | Active |  |  |
| O=C(/C=C/c1ccc(F)cc1)c1c(O)cc(O)cc1O [4-FLUORO-2',4',6'-TRIHYDROXYCHALCONE] | Active | Active | 51.7 µM | Non-Toxic | Active |  |  |
| O=C(CCc1ccc(O)cc1)c1c(O)cc(O)cc1O[C@@H]1O[C@H](CO)[C@@H](O)[C@H](O)[C@H]1O [PHLORIZIN] | Active |  |  | Non-Toxic |  |  |  |
| C=CCOc1ccc(/C=C/C(=O)c2c(O)cc(O)cc2O)cc1 | Active | Active | 26.2 µM | Non-Toxic | Active |  |  |
| Cc1ccc(CCC(=O)c2c(O)cc(O)c([C@@H]3O[C@H](CO)[C@@H](O)[C@H](O)[C@H]3O)c2O)cc1 | Active | Active | 0.0182 µM | Non-Toxic | Not Active |  |  |
| CCCOc1ccc(CCC(=O)c2c(O)cc(O)c([C@@H]3O[C@H](CO)[C@@H](O)[C@H](O)[C@H]3O)c2O)cc1 | Active | Active | 0.0227 µM | Non-Toxic | Not Active |  |  |
| COc1ccc(CCC(=O)c2c(O)cc(O)cc2O)cc1 | Active | Active | 18.7 µM | Non-Toxic | Active |  |  |
| O=C(/C=C/c1ccc(Br)cc1)c1c(O)cc(O)cc1O [4-BROMO-2',4',6'-TRIHYDROXYCHALCONE] | Active | Active | 23.5 µM | Non-Toxic | Active |  |  |
| CCCOc1ccc(CCC(=O)c2c(O)cc(O)cc2O)cc1 | Active | Active | 16.4 µM | Non-Toxic | Active |  |  |
| C=C1[C@@H](C)[C@H]2[C@H](Cc3ccccc3)NC(=O)[C@]23OC(=O)/C=C/[C@H](O)CCC[C@@H](C)C/C=C/[C@H]3[C@@H]1O [CYTOCHALASIN B] |  |  |  |  |  | Active | Active |
| O=C(CCc1ccccc1)c1c(O)cc(O)cc1O | Active | Active | 14.7 µM | Non-Toxic | Active |  |  |
| O=C(CCc1ccc(O)cc1)c1c(O)cc(O)cc1O [PHLORETIN] | Active |  | 18.3 µM | Non-Toxic | Active |  |  |
| Cc1ccc(/C=C/C(=O)c2c(O)cc(O)cc2O)cc1 | Active | Active | 34.1 µM | Non-Toxic | Active |  |  |
| O=C(/C=C/c1ccccc1)c1c(O)cc(O)cc1O [2',4',6-TRIHYDROXYCHALCONE] | Active |  |  |  |  |  |  |
| CCOc1ccc(CCC(=O)c2c(O)cc(O)cc2O)cc1 | Active | Active | 16.7 µM | Non-Toxic | Active |  |  |
| O=C(CCc1ccc(F)cc1)c1c(O)cc(O)cc1O | Active | Active | 15.8 µM | Non-Toxic | Active |  |  |
| O=C(CCc1ccccc1)c1c(O)cc(O)c([C@@H]2O[C@H](CO)[C@@H](O)[C@H](O)[C@H]2O)c1O | Active | Active | 0.0198 µM | Non-Toxic | Not Active |  |  |
| O=C(CCc1ccc(F)cc1)c1c(O)cc(O)c([C@@H]2O[C@H](CO)[C@@H](O)[C@H](O)[C@H]2O)c1O | Active | Active | 0.0091 µM | Non-Toxic | Not Active |  |  |
| CCOc1ccc(Cc2cc([C@@H]3O[C@H](CO)[C@@H](O)[C@H](O)[C@H]3O)ccc2Cl)cc1 [DAPAGLIFLOZIN] | Active | Active |  |  |  |  |  |
| O=C(/C=C/c1ccc(OCc2ccccc2)cc1)c1c(O)cc(O)cc1O | Active | Active | 22.7 µM | Non-Toxic | Active |  |  |
| COc1ccc(/C=C/C(=O)c2c(O)cc(O)cc2O)cc1 [4-METHOXYL-2',4',6'-TRIHYDROXYCHALCONE] | Active | Active | 18.2 µM | Non-Toxic | Active |  |  |
